# From PMC7709506 (ESMO Open, 2020)
# Assays:
# [1] = tested on: FGFR and VEGFR pathways; assay: Soluble biomarkers of FGFR and VEGFR pathways; parameters: species or system human; details: in vivo
# Method in brief: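 Plasma FGF23, sVEGFR2, sVEGFR1, VEGF, FGF2 and PGF were sampled at baseline, day 8 and day 29 during oral test compound dosing and analysed in batches during or at study end. Values are expressed as percentage change from baseline (day 1 predose).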
# [2] = tested on: UGT1A1; details: human liver microsomes; cited from earlier work
# [3] = tested on: cell lines with increased FGFR activity; details: cell lines with increased FGFR activity and known dependency on FGFR signalling; cited from earlier work
# [4] = tested on: advanced or metastatic solid tumours; assay: Preliminary antitumour activity; type: in vivo, human
smiles,measurement,setting,value
Cn1cc(-c2ccc3c(c2)ncn3-c2cc(NS(=O)(=O)C3CC3)cc(-c3ccc(F)cc3F)c2)cn1 [ODM-203],"percentage mean changes in soluble markers FGF23, VEGFR2, VEGF and PGF",[1],appeared to be dose dependent
same,IC50,[2],100 nM
same,cell proliferation,[3],suppresses cell proliferation
same,overall response rate,"[4]; RECIST, all evaluable (7/76 patients)",9.2%
same,disease control rate,[4]; all evaluable,57.9%
same,median progression-free survival,[4]; non-FGFR patients,12.4 weeks
same,disease control rate,[4]; non-FGFR tumours,52.3%
same,overall response rate,[4]; non-FGFR tumours (3/44),6.8%
same,patients without disease progression at 16 weeks,[4]; non-FGFR tumours (16/42),38.1%
same,patients without disease progression at 16 weeks,[4]; overall (24/71),33.8%
same,median progression-free survival,[4]; patients with FGFR aberration(s),16.1 weeks
same,disease control rate,[4]; tumours with FGFR aberrations,65.6%
same,overall response rate,[4]; tumours with FGFR aberrations (4/32),12.5%
same,patients without disease progression at 16 weeks,[4]; tumours with FGFR aberrations (8/29),27.6%
